In general, EC50 refers to the concentration giving half of the maximal effect. A lower EC50 goes with higher potency in that assay.

The values that follow come from ChEMBL document CHEMBL4196177, “Synthesis, Evaluation, and Structure-Activity Relationship Study of Lanosterol Derivatives To Reverse Mutant-Crystallin-Induced Protein Aggregation” (J Med Chem, 2018).

Substitutions are numbered along the chain they refer to. The source made the active and inactive calls. No cut-off for these calls is given here.

Test [1] deals with T1, Gamma-crystallin C (Homo sapiens), P07315 [G129C].
T1 sequence (whole entry): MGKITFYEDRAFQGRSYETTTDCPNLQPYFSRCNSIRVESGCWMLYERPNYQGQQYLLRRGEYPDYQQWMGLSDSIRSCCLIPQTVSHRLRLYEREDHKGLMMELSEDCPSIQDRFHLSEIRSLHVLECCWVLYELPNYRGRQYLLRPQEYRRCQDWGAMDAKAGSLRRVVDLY
The experiment in a line: Induction of redissolving of aggregated gamma-crystallin C G129C mutant (unknown origin) at 200 uM incubated for 24 hrs by transmission-electron-microscopy. Put shortly:
(§1)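 Pre-formed amyloid-like fibrils of mutant crystallin proteins were treated with compounds in liposomes or with a liposome vehicle. Fibrillar structures were then examined by negative-stain transmission electron microscopy.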

The subject of test [2] is T2, Beta-crystallin B2 (Homo sapiens), P43320 [R188H].
T2 sequence (whole entry): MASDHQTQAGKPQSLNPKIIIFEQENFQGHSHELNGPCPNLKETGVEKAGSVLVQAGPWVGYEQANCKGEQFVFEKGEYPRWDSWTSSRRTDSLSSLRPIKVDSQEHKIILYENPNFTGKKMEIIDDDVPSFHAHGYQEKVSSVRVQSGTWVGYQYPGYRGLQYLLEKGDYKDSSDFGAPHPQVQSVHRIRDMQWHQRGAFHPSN
The experiment in a line: Induction of redissolving of aggregated beta-crystallin B2 R188H mutant (unknown origin) at 200 uM incubated for 24 hrs by transmission-electron-microscopy. The essentials: as §1

In test [3] the test system is T3, Alpha-crystallin A chain (Homo sapiens), P02489 [Y118D].
T3 sequence (whole entry): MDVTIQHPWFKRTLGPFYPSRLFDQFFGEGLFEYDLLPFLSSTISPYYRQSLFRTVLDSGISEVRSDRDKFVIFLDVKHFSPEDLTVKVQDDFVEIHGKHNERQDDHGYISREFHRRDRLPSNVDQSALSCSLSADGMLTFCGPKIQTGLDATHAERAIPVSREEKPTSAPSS
Kind of test: Induction of redissolving of aggregated alpha-crystallin A Y118D mutant (unknown origin) at 200 uM incubated for 24 hrs by transmission-electron-microscopy. Put shortly:
as §1

For test [4], the system named is T2, Beta-crystallin B2 (Homo sapiens), P43320 [R188H]. Kind of test: Induction of redissolving of aggregated beta-crystallin B2 R188H mutant (unknown origin) at 200 uM incubated for 24 hrs by ThT-fluorescence based assay. Put shortly:
(§2)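 Purified mutant crystallin proteins, pre-formed into amyloid-like fibrils, were treated with compounds delivered in liposomes, with a liposome-only vehicle control. Redissolution was read as thioflavin T (ThT) fluorescence, n = 3.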

Test [5] has as its system T4, Alpha-crystallin A chain (Homo sapiens), P02489 [R116H].
T4 sequence (whole entry): T3 sequence (whole entry) with R116H, D118Y
The experiment in a line: Induction of redissolving of aggregated alpha-crystallin A R116H mutant (unknown origin) at 200 uM incubated for 24 hrs by transmission-electron-microscopy. Put shortly: as §1

The target in test [6] is T5, Alpha-crystallin B chain (Homo sapiens, UniProt P02511, R120G). Kind of test: Inhibition of alpha-crystallin B R120G mutant (unknown origin)-induced intracellular protein aggregation expressed in human HeLa cells or HLE-B3 cells incubated for 6 to 8 hrs by fluorescence microscopy relative to untreated control. Type of test: cell-based.
Test [7] deals with T6, Alpha-crystallin B chain (Homo sapiens), P02511 [R120G].
T6 sequence (whole entry): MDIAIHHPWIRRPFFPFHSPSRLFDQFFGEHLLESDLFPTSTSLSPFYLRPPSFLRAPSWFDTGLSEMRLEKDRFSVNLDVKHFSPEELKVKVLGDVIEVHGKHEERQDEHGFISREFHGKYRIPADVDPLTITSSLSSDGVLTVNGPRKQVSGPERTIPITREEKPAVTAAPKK
Kind of test: Induction of redissolving of aggregated alpha-crystallin B R120G mutant (unknown origin) at 200 uM incubated for 24 hrs by transmission-electron-microscopy. The essentials: as §1

Test [8] has as its system T7, Gamma-crystallin D (Homo sapiens), P07320 [W43R].
T7 sequence (whole entry): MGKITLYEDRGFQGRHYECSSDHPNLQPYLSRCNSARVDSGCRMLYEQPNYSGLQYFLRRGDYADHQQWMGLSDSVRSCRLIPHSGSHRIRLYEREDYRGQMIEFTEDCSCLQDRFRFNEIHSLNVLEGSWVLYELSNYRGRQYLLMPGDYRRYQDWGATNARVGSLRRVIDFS
Kind of test: Induction of redissolving of aggregated gamma-crystallin D W43R mutant (unknown origin) at 200 uM incubated for 24 hrs by transmission-electron-microscopy. The essentials:
as §1

Test [9] deals with T3, Alpha-crystallin A chain (Homo sapiens), P02489 [Y118D]. Kind of test: Induction of redissolving of aggregated alpha-crystallin A Y118D mutant (unknown origin) at 200 uM incubated for 24 hrs by ThT-fluorescence based assay. The essentials:
as §2

Test [10] has as its target T5, Alpha-crystallin B chain. The experiment in a line: Induction of redissolving of aggregated alpha-crystallin B R120G mutant (unknown origin) incubated for 24 hrs by ThT-fluorescence based assay. The essentials: (§3)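 Dose–response EC50 for redissolving pre-formed amyloid-like fibrils of αA Y118D or αB R120G crystallin. Compounds were delivered in liposomes and the read-out was thioflavin T fluorescence.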

A further test has as its target Alpha-crystallin A chain (Homo sapiens, UniProt P02489, Y118D). Kind of test: Induction of redissolving of aggregated alpha-crystallin A Y118D mutant (unknown origin) incubated for 24 hrs by ThT-fluorescence based assay. The essentials: as §3

Take `C[C@H](CCCC(C)(C)O)[C@H]1CC[C@@]2(C)[C@@]34CC[C@H]5C(C)(C)/C(=N/O)CC[C@]5(C)[C@]3(CC[C@]12C)O4`: the outcome in test [1], in [2], in test [3], in test [4], in test [5] and in test [7] was inactive. For the same compound, the result in test [8] and in test [9] was inactive. The concentration for a half-maximal effect (EC50) result at Alpha-crystallin B chain [6] is given as “Not Active”.
As for `C[C@H](CCCC(C)(C)O)[C@H]1CC[C@@]2(C)C3=C(CC[C@]12C)[C@@]1(C)CC[C@H](O)C(C)(C)[C@@H]1CC3`, the EC50 on Alpha-crystallin B chain [10] came out at 3120 nM; on Alpha-crystallin A chain, 35.6 nM. Moreover, the outcome in test [1], in [2], in test [3], in test [4], in test [5] and in test [7] was Active. Also, the result in test [8] and in test [9] was Active.
